From PubChem BioAssay
LMPTP inh: LMPTP (human) inhibition; AID 651560; recombinant LMPTP-A, OMFP fluorogenic substrate, fluorescence intensity; inhibition, % at 20 µM; hit rate 0.22% among 360,000; P24666;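 active = compounds that cut the enzyme signal by at least half of the control window in the single-dose screen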
Target sequence (P24666 whole entry, looked up): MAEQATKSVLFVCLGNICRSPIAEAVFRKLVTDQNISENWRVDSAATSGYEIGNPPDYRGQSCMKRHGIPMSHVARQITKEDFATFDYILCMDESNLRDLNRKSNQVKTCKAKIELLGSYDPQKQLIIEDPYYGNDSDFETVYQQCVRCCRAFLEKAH
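Buffer or medium: Bis-Tris pH 6.0, DTT, detergent; Assay system: LMPTP-A enzyme; Quantity: 0.625 nM enzyme; Detection: endpoint fluorescence intensity; Times: 50 min dark incubation at room temperature; Controls: substrate-only low control, DMSO enzyme-plus-substrate high control; Doses: single 20 µM dose; Read-out: percent inhibition versus substrate-only and uninhibited controls; Reagent: 400 µM OMFP.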
STEP inh: blocks human striatal-enriched tyrosine phosphatase. P54829. recombinant STEP, OMFP fluorogenic substrate, fluorescence. inhibition, % at 20 µM. hit rate 0.25% among 360,000. AID 588621;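 active = inhibition at 20 µM, scaled per plate between control wells, above about 37%, limit read from the data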
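System: isolated STEP enzyme; schedule: 20 min enzyme reaction at room temperature, protected from light; medium: Bis-Tris buffer pH 6.0, 2.5 mM DTT, 0.005% Tween 20; signal: fluorescence, 480/540 nm; dosing: single compound dose of 20 µM, 1% DMSO final; also added: OMFP substrate, 25 µM final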
Scp1 inh: blocks human Scp-1 phosphatase activity; Q9GZU7; Recombinant Scp1, phosphopeptide, malachite green phosphate absorbance; inhibition, % at 20 µM; hit rate 0.88% among 340,000; AID 493091;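 active = inhibition above about 50% at 20 µM, limit read from the data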
Target sequence (Q9GZU7 76-261 limits assumed): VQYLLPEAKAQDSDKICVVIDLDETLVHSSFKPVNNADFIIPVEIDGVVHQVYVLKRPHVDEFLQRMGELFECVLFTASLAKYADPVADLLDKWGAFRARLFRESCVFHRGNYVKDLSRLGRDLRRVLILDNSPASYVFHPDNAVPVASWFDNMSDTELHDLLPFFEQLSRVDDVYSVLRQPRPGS
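Times: enzyme reaction 45 min at room temperature, colour 5 min, stabilisation 30 min. Material: SCP-1 catalytic fragment, aa 76-261. Medium: Acidic Tris acetate buffer with magnesium and detergent. Signal: colorimetric free-phosphate detection, absorbance 630 nm. Read-out basis: % inhibition of SCP-1 phosphate liberation. Reagent: Phosphorylated 17-residue peptide substrate.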
SUMO1 PPI mod: SUMO1-SIM interaction modulation; P63165; SUMO1 binding to a labelled peptide, TR-FRET, 1 h; inhibition, % at 20 µM; hit rate 0.33% among 360,000; in the data active = inhibition above about 37%
Target sequence (P63165 whole entry, looked up): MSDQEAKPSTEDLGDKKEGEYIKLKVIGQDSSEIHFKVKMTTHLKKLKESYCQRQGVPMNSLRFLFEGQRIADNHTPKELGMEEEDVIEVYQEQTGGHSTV
DNMT1 block: blocks human DNA methyltransferase DNMT1; inhibition (reported as % activation of signal), % at 10 µM; DNMT1 molecular beacon, Hinp1I cleavage, fluorescence; P26358; hit rate 0.83% among 360,000; AID 588458; in the data active = inhibition above about 50%
Beacon interf DR: beacon fluorescence artifact, dose response counter-screen | shares compounds with DNMT1 block | 200 tested, under 10 active | molecular beacon fluorescence, spectral interference counter-screen | AID 602382 | IC50, µM; call rule not given here
DNMT1 inh conf: DNMT1 inhibition confirmation, single concentration. shares compounds with DNMT1 block. DNMT1 molecular beacon HinP1I cleavage, fluorescence. inhibition, % at 10 µM. hit rate 8% among 2,300. AID 602385;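 active = average inhibition of at least 30% in the single-concentration confirmation test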
Beacon interf: shows spectral interference in the DNMT1 beacon assay | shares compounds with DNMT1 block | DNMT1 molecular beacon spectral interference counterscreen, fluorescence 485/520 | activation (fluorescence interference), % at 10 µM | hit rate 1% among 2,300;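 active = activation of at least 30% at 10 µM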;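 note: DNMT1 catalytic domain with a HinP1I cleavage step and a FAM/dabcyl DNA beacon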
A number is an active result; . = inactive; / = not tested or not shown. This is a sample that favours compounds with a hit; in the whole collection about 1.8% have one here.

SMILES	LMPTP inh	STEP inh	Scp1 inh	SUMO1 PPI mod	DNMT1 block	DNMT1 inh conf	Beacon interf	others
CN1/C(=C\C(=O)C[n+]2ccc3ccccc3c2)C(C)(C)c2ccccc21	.	.	.	.	.	/	/
COCCCn1c(SCC(=O)Nc2ccc(C)cc2)nc2ccccc2c1=O	.	.	.	.	.	/	/
CN(C)CCn1c(=O)n(Cc2ccco2)c(=O)c2c3c(sc21)CCCCC3	.	.	.	.	.	/	/
Cc1ccc(C)c(N(CC(=O)NC2CCCC2)C(=O)CCC(=O)Nc2cc(C)on2)c1	.	.	.	.	.	/	/
O=C(COc1ccc(Cl)cc1Cl)NN=C1c2ccccc2-c2ccccc21	.	.	.	.	87.3	.	.
Cc1ccc(S(=O)(=O)N2C[C@H]3C(=O)C[C@@H](c4ccccc4)N(S(=O)(=O)c4ccc(C)cc4)[C@H]3C[C@H]2c2ccc(Cl)cc2)cc1	.	.	/	.	.	/	/
Cc1ccc(C)c(S(=O)(=O)N2CCN(C(=O)/C=C/c3ccco3)CC2)c1	.	.	.	.	76	.	.
COc1ccc2nc3ccccc3nc2c1NC(=O)c1ccc(Cl)cc1Cl	.	.	.	.	56.6	.	37.5
Cc1oc(S(=O)(=O)N2CCCCC2)cc1NC(=O)Nc1ccc(F)cc1	.	.	.	.	.	/	/
C=CCn1c(=O)[nH]c2nc3cc(N=CN(C)C)c(C)cc3nc2c1=O	.	.	.	.	.	/	/
Cc1onc(-c2c(F)cccc2Cl)c1C(=O)OCC(=O)Nc1cccc(S(=O)(=O)N(C)C)c1	.	.	.	.	.	/	/
CSc1nc(Sc2cccc(Cl)c2)c2ccccc2n1	.	.	.	.	86.8	.	.
O=C(Nc1ccc2oc(=O)ccc2c1)c1ccc(-c2cccc(Cl)c2)o1	.	.	.	.	90.6	.	.
CC(C)C(C(=O)NCc1ccccc1)N(C)Cc1ccc(Cl)c(Cl)c1 (configuration not stated)	.	/	/	.	/	/	/
Cc1ccccc1CNc1ccc(C(CC(N)=O)NC(=O)c2ccc(Br)cc2)cc1[N+](=O)[O-] (configuration not stated)	.	.	.	.	61.1	.	.
O=C(O)CCCCC1SCC2NC(=O)NC21 (configuration not stated)	.	.	.	.	82	.	.
Cc1ccc(Cn2c(/C=C/c3ccco3)nc3ccccc32)cc1	.	.	.	.	76	.	.
CCC1(CC)C(=O)Nc2ccccc21	.	.	.	.	74.7	.	.
COC(=O)[C@@]12C[C@@H](CC(=O)N3CCCC3)C(=O)N(Cc3ccc4c(c3)OCO4)C1=CCC(C)(C)C2	.	/	/	.	/	/	/
COc1ccc(-c2nc3c(C(=O)NCCN(C)C)cccc3c3ccccc23)cc1	.	.	.	.	59	.	.
COc1cccc(NC(=O)CSc2nc(O)c(C)c(=O)n2-c2ccc(C)cc2)c1	.	.	.	.	.	/	/
CCNC(COC(=O)c1ccc([N+](=O)[O-])cc1)C1CCCCC1 (configuration not stated)	.	.	.	.	.	/	/
NC(=O)COc1ccc(NC(=O)CC23CC4CC(CC(C4)C2)C3)cc1	.	.	.	.	.	/	/
COc1ccc(S(=O)(=O)Nc2ccc3c(c2)C(=O)N([C@@H](C)CO)C[C@H](C)[C@H](CN(C)S(=O)(=O)c2ccc(F)cc2)O3)cc1	.	.	.	.	.	/	/
C/C(=N\NC(=O)Cn1nc(C)c([N+](=O)[O-])c1C)c1ccc(Cl)s1	.	.	.	.	.	/	/
SMILES	LMPTP inh	STEP inh	Scp1 inh	SUMO1 PPI mod	DNMT1 block	DNMT1 inh conf	Beacon interf	others
O=C1C2C3C=CC(C3)C2C(=O)N1Nc1ccc([N+](=O)[O-])cc1[N+](=O)[O-] (configuration not stated)	.	.	.	.	.	/	/
C[n+]1cccc2cccc([O-])c21	52	.	.	40	78	.	.
CCc1ccc(NC(=O)Cn2cnc3c(=O)n(C)c(=O)n(C)c32)cc1	.	.	.	.	.	/	/
Cc1ccccc1-c1cc2nc(C)c(C)c(=O)n2[nH]1	.	.	.	.	84.3	.	.
C=CCn1c(C)cc(-c2csc(NC(=O)C3CCN(c4ncnc5sc(C)c(C)c45)CC3)n2)c1C	.	.	.	.	65	.	.
CCOc1ccc(C=NNc2ccc(S(=O)(=O)Nc3ccccc3C(=O)O)cc2[N+](=O)[O-])cc1	97.0	.	.	109.6	84.9	101.8	.	Beacon interf DR=.
